RGS4 inh: RGS4 inhibitors, primary screen, cell-based, HEK293 M3R inducible RGS4, calcium flux | Regulator of G-protein signaling 4 (Homo sapiens), P49798 | Fluo-4 calcium flux; hits give high values; triggered by carbachol at its EC20 | B-score at 10 µM | actives 0.45% (n = 310,000);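 active = B-score, a plate-corrected calcium signal, over three deviations above library mean, with baseline fluorescence within five deviations of library mean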;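 also: RGS4 expression induced by doxycycline in cells with stable M3 receptor; B-score is computed from the integrated fluorescence ratio over baseline after carbachol; higher B-score means a larger calcium signal and so more RGS4 inhibition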
RGS4 pot: RGS4 potentiators or activators, primary screen, cell-based, HEK293 M3R inducible RGS4, calcium flux. actives 0.92% (n = 310,000). carbachol calcium flux Fluo4; hits give low values. B-score at 10 µM. AID 463111, 2010;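 active = B-score of the integrated calcium signal more than 4 SD below the library mean, with starting fluorescence not abnormally high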;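 also: negative B-score means reduced calcium response which marks RGS4 activation or potentiation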
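Assay system: Inducible-RGS4 HEK293 cells carrying M3 receptor | Schedule: Compound preincubation 20 min at room temperature before agonist | Signal: Kinetic calcium fluorescence imaging with Fluo4-AM dye, 2 µM | Read-out basis: B score from integrated fluorescence ratio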
MrgX1 antag: antagonists of human MrgX1 receptor, primary screen, HEK293 cells, Fluo-4 calcium flux. Mas-related G-protein coupled receptor member X1 (Homo sapiens), Q96LB2. BAM8-22 antagonism; hits give low values. B-score at 10 µM. actives 1.3% (n = 310,000);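 active = calcium-response B-score plate-corrected more than 3 library SD below zero, starting fluorescence within 5 deviations, no agonist response on first addition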;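 also: peak minus trough fluorescence over baseline after final BAM8-22 challenge near maximal dose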
Target sequence (Q96LB2 whole entry, looked up): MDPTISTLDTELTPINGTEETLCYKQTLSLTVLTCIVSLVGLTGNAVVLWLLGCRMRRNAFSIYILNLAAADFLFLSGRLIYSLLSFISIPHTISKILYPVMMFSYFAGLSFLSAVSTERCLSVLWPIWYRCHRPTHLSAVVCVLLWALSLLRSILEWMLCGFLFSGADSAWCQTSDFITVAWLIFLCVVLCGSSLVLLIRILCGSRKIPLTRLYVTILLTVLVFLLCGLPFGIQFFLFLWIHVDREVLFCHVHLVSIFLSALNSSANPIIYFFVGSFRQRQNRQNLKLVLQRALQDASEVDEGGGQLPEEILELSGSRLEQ
MrgX1 allo act: positive allosteric modulators of MrgX1, primary screen, HEK293 cells, Fluo-4 calcium flux. Mas-related G-protein coupled receptor member X1 (Homo sapiens), Q96LB2. FDSS; hits give high values. B-score at 10 µM. actives 0.63% (n = 310,000). AID 588675, 2011;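 active = plate-corrected calcium response at least 3 library SD above typical, normal starting fluorescence, not activating the receptor alone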;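 also: compound read alongside a low EC10 to EC30 dose of BAM8-22 agonist; peak minus trough fluorescence over baseline measured at the second addition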
MrgX1 agonist: agonists of human MrgX1 receptor, primary screen, HEK293 cells, Fluo-4 calcium flux | Fluo-4 calcium fluorescence, agonist mode; hits give high values | actives 0.44% (n = 310,000) | Mas-related G-protein coupled receptor member X1 (Homo sapiens), Q96LB2 | B-score at 10 µM;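 active = calcium response B-score plate-corrected fluorescence ratio at least 3 library SD, with starting fluorescence B-score inside 5 SD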
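Assay system: MrgX1-expressing HEK293 cells / Amount: fifteen thousand cells per well / Doses: test compound in the initial addition of three / Timing: cells plated overnight, dye loaded 0.5 h 37 °C, 0.5 h room temperature / Technique: kinetic calcium dye fluorescence, Fluo-4 NW / Control set: positive and negative controls per plate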
* hit, by the source's call. Most compounds without a hit are left out; they make up all but 3.5% or so of the library.

Screening Cc1nn2c(N3CCCC3)cc(C(C)C)nc2c1-c1ccccc1 returned RGS4 inh inactive, RGS4 pot -7.1*, MrgX1 antag inactive, MrgX1 allo act inactive and MrgX1 agonist inactive.
CCC1=[N+](C)c2cccc3cccc(c23)N1C was read as RGS4 inh inactive, RGS4 pot inactive, MrgX1 antag inactive, MrgX1 allo act inactive and MrgX1 agonist inactive.
`Cc1ccc(NC(=O)CC(O)(C(F)(F)F)C(F)(F)F)cc1` gave RGS4 inh inactive, RGS4 pot inactive, MrgX1 antag inactive, MrgX1 allo act inactive and MrgX1 agonist 48*.
For CCOC(=O)CC1C(=O)NCCN1c1nc2ccc(C)cn2c(=O)c1/C=C1\SC(=S)N(C(C)CC)C1=O (configuration not stated) the results were RGS4 inh inactive, RGS4 pot inactive, MrgX1 antag inactive, MrgX1 allo act inactive and MrgX1 agonist 108*.
`CC(C(=O)NCC1(c2ccccc2)CCCC1)N1CCOCC1` (configuration not stated) gave RGS4 inh inactive, RGS4 pot inactive, MrgX1 antag inactive, MrgX1 allo act inactive and MrgX1 agonist inactive.
`O=Cc1ccccc1-c1cn(CN2C(=O)c3ccccc3C2=O)nn1` gave RGS4 inh inactive, RGS4 pot inactive, MrgX1 antag inactive, MrgX1 allo act inactive and MrgX1 agonist inactive.
C=C(C)Cn1c(-c2cccc([N+](=O)[O-])c2)n[nH]c1=S was read as RGS4 inh inactive, RGS4 pot inactive, MrgX1 antag -4.8*, MrgX1 allo act inactive and MrgX1 agonist inactive.
CC(=O)c1sc(NC(=O)C2CCN(C(=O)c3ccc(F)cc3)CC2)nc1-c1ccccc1 was read as RGS4 inh inactive, RGS4 pot inactive, MrgX1 antag inactive, MrgX1 allo act inactive and MrgX1 agonist inactive.
Screening O=c1c2c3c(sc2ncn1/N=C/c1ccc([N+](=O)[O-])o1)CCCC3 returned RGS4 inh 5.2*, RGS4 pot inactive, MrgX1 antag inactive, MrgX1 allo act inactive and MrgX1 agonist inactive.
For CCSc1cc(N2CCCC2)nc(-c2ccccc2)n1 the results were RGS4 inh inactive, RGS4 pot inactive, MrgX1 antag inactive, MrgX1 allo act inactive and MrgX1 agonist inactive.
For Cc1cc(/C=C2\SC(=S)N(C)C2=O)c(C)n1-c1cccc(O)c1 the results were RGS4 inh inactive, RGS4 pot inactive, MrgX1 antag -5.7*, MrgX1 allo act inactive and MrgX1 agonist inactive.
For COc1ccc(/C=N/NC(=O)CN(Cc2ccccc2)S(=O)(=O)c2ccc3c(c2)OCCO3)cc1 the results were RGS4 inh inactive, RGS4 pot inactive, MrgX1 antag -6.2*, MrgX1 allo act inactive and MrgX1 agonist inactive.
Screening O=C1C(=Cc2cccs2)C(=O)c2ccccc21 returned RGS4 inh inactive, RGS4 pot inactive, MrgX1 antag inactive, MrgX1 allo act inactive and MrgX1 agonist 32*.
`COc1ccc(N2CCN(C3CCN(S(=O)(=O)c4ccc(F)cc4)CC3)CC2)cc1` gave RGS4 inh inactive, RGS4 pot inactive, MrgX1 antag inactive, MrgX1 allo act inactive and MrgX1 agonist inactive.
CC(=O)N1CCN(C(=O)c2ccc(OC3CCN(CCc4ccccc4)CC3)cc2)CC1 was read as RGS4 inh inactive, RGS4 pot inactive, MrgX1 antag inactive, MrgX1 allo act inactive and MrgX1 agonist inactive.
For O=C(CCC(=O)OCC(=O)c1ccc([N+](=O)[O-])cc1)Nc1ccccc1Cl the results were RGS4 inh inactive, RGS4 pot inactive, MrgX1 antag -5.5*, MrgX1 allo act inactive and MrgX1 agonist inactive.
Screening CCCCn1c2ccc(C)cc2c2nnc(SCCN3CCCCC3)nc21 returned RGS4 inh inactive, RGS4 pot -12*, MrgX1 antag inactive, MrgX1 allo act inactive and MrgX1 agonist inactive.
Screening Cc1ccc(S(=O)(=O)N/N=C/c2ccc(OCC(=O)NC(C)C)cc2)cc1 returned RGS4 inh inactive, RGS4 pot inactive, MrgX1 antag inactive, MrgX1 allo act inactive and MrgX1 agonist inactive.

Screens from PubChem.
